This passage reports IC50 and Activity results from ChEMBL document CHEMBL1141446, “Uncovering biosynthetic potential of plant-associated fungi: effect of culture conditions on metabolite production by Paraphaeosphaeria quadriseptata and Chaetomium chiversii” (J Nat Prod, 2007).

In one experiment the test system is NCI-H460. Put plainly: Antiproliferative activity against human NCI-H460 cells by MTT assay. The experiment is classed as functional, cell-based. Summed up:
(§1)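 Cells were exposed for 72 h to serial dilutions of test compound in RPMI 1640 supplemented with 10% fetal bovine serum. Viability was read by MTT assay, and IC50 was taken as the concentration giving 50% inhibition of proliferation/survival. A positive control was run alongside.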
On the technique in general: Formazan colour is commonly taken as a measure of viable cells.

Another experiment concerns MCF7. Briefly: Antiproliferative activity against human MCF7 cells by MTT assay. Type of experiment: functional, cell-based. Summed up:
as §1

For another experiment, the system named is SF-268. Put plainly: Antiproliferative activity against human SF268 cells by MTT assay. The experiment is classed as functional, cell-based. In short, it runs like this:
as §1

The species named for the next experiment is Mus musculus. Put plainly: Induction of heat shock in mouse 3T3-Y9/B12 reporter cells at 5 uM by heat shock induction assay. Type of experiment: functional.

Structures are written as SMILES. Active and inactive are the calls of the source. The calls are words filed in the database; no cut-off is given here.

In general, IC50 refers to the concentration needed to halve the response being measured.

`C[C@@H]1C[C@H]2O[C@@H]2C[C@H](O)/C=C/C(=O)Cc2cc(O)cc(O)c2C(=O)O1`: the IC50 came to 300 nM in the experiment on NCI-H460, 150 nM in the experiment on MCF7 and 550 nM in the experiment with SF-268. In addition, the outcome in the experiment listed under Mus musculus was Active.
For `C[C@@H]1C[C@H]2O[C@@H]2/C=C\C=C\C(=O)Cc2c(Cl)c(O)cc(O)c2C(=O)O1`, the result in the experiment filed under Mus musculus was Active.
Consider `COc1cccc2c1C(=O)c1c(O)c3c(c(O)c1C2=O)C[C@@](O)(C(=O)CO)C[C@@H]3O[C@H]1C[C@H](N)[C@H](O)[C@H](C)O1` [DOXORUBICIN], for which the IC50 in the experiment on NCI-H460 amounted to 10 nM.
In the case of `C[C@@H]1C[C@H]2O[C@@H]2CC/C=C/C(=O)Cc2cc(O)cc(O)c2C(=O)O1` [MONOCILLIN III], the IC50 in the experiment on NCI-H460 worked out at 500 nM; with MCF7, 400 nM; in the experiment on SF-268 it was 300 nM. Besides, the result in the experiment filed under Mus musculus was Active.
As to `C[C@@H]1C[C@H]2O[C@@H]2/C=C\C=C\C(=O)Cc2cc(O)cc(O)c2C(=O)O1` [MONOCILLIN I], the figures for the IC50 in the experiment with NCI-H460, in the experiment with MCF7 and with SF-268 were 350 nM, 600 nM and 720 nM, respectively. For the same compound, in the experiment filed under Mus musculus, the outcome was Active.
